Results published in ChEMBL document CHEMBL1122485, “Antibacterially active substituted anilides of carboxylic and sulfonic acids” (1983).
In brackets after ≈: the same amount, converted by molar mass.

Key:
Enterococcus faecalis = assay: Activity at 10 ppm against Streptococcus faecalis; x=Effective; type: functional, organism-based
Method in brief: (§1)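 Gram-positive panel on nutrient agar containing compound at 10, 1.0 and 0.1 ppm, duplicate plates. Six 15-µL drops per species, each holding 10⁷ vegetative cells (10⁶ for L. plantarum). Hexachlorophene and no-compound plates were run alongside. Plates were incubated 5 days at 30 °C and scored for growth. MIC was taken as the lowest level with no colonies on either plate.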

Bacillus cereus [1] = assay: Activity at 10 ppm against Bacillus cereus NRRL 3711; x=Effective; type: functional, organism-based; method in brief: as §1
Staphylococcus aureus [2] = assay: Bacteriostatic activity against Staphylococcus aureus ATCC 6538 at 10 ppm concentration; + =Positive; type: functional, organism-based
Method in brief: (§2)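 S. aureus was inoculated at 10⁷/mL into 10 mL nutrient broth with 10 ppm compound. Those tubes were centrifuged (10000g, 10 min), resuspended in sterile diluent and streaked onto nutrient agar. Colonies after 48 h at 30 °C meant bacteriostatic; none meant bactericidal.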

Staphylococcus aureus [3] = assay: Activity at 10 ppm against Staphylococcus aureus ATCC 6538; x=Effective; type: functional, organism-based
Staphylococcus aureus [4] = assay: Minimum inhibitory concentration against staphylococcus aureus ATCC 6538; type: functional
Method in brief: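 Agar dilution: 1% stocks in 95% ethanol or water, serially diluted into nutrient agar (pH 6.8) to 1000, 100, 10 and 1 ppm. Plates were dried 30 min at 37 °C and spotted with ten drops of 24-h nutrient broth culture. Incubation was 48 h at 37 °C, in duplicate, with hexachlorophene as standard. MIC was the lowest level with no growth of any inoculum on either dish.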

[5] = system: Lactiplantibacillus plantarum; assay: Activity at 10 ppm against Lactobacillus plantarum; x=Effective; type: functional, organism-based; method in brief: as §1
Staphylococcus aureus [6] = assay: Bactericidal activity against Staphylococcus aureus ATCC 6538 at 10 ppm concentration; - = Negative; type: functional, organism-based; method in brief: as §2
Bacillus cereus [7] = assay: Activity at 10 ppm against Bacillus cereus NRRL 3711; d=A few resistant colonies grew; type: functional, organism-based; method in brief: as §1
Staphylococcus aureus [8] = assay: Bacteriostatic activity against Staphylococcus aureus ATCC 6538 at 10 ppm concentration; - = Negative; type: functional, organism-based; method in brief: as §2

SMILES	MIC (Staphylococcus aureus [4])	further results
C=C(CCCCCC)C(=O)Nc1cc([N+](=O)[O-])ccc1O	1 µg/mL (≈ 3.42 µM)	Activity (Enterococcus faecalis): Concentration effective; Activity (Bacillus cereus [1]): Concentration effective; Activity (Staphylococcus aureus [2]): Negative; Activity (Staphylococcus aureus [3]): Concentration effective; Activity [5]: Concentration effective; Activity (Staphylococcus aureus [6]): Negative
CCCCc1ccc(S(=O)(=O)Nc2cc([N+](=O)[O-])ccc2O)cc1	10 µg/mL (≈ 28.5 µM)	Activity (Bacillus cereus [1]): Concentration effective; Activity (Staphylococcus aureus [2]): Negative; Activity (Staphylococcus aureus [3]): Concentration effective; Activity [5]: Concentration effective; Activity (Staphylococcus aureus [6]): Negative
C=C(CCCCCC)C(=O)Nc1cc(Cl)cc(Cl)c1	1 µg/mL (≈ 3.33 µM)	Activity (Staphylococcus aureus [2]): Negative; Activity (Staphylococcus aureus [3]): Concentration effective; Activity [5]: Concentration effective; Activity (Staphylococcus aureus [6]): Negative
CCCCCCC(=O)Nc1cc(Cl)cc(Cl)c1	1 µg/mL (≈ 3.65 µM)	Activity (Staphylococcus aureus [2]): Negative; Activity (Staphylococcus aureus [3]): Concentration effective; Activity [5]: Concentration effective; Activity (Staphylococcus aureus [6]): Negative
C=C(CCCC)C(=O)Nc1cc(Cl)cc(Cl)c1	10 µg/mL (≈ 36.7 µM)	–
COC(=O)CCCCCCC(=O)Nc1ccc(Cl)c([N+](=O)[O-])c1	1000 µg/mL (≈ 2920 µM)	–
O=C(O)CCCCCCC(=O)Nc1ccc(Cl)c(Cl)c1	100 µg/mL (≈ 314 µM)	–
O=C(O)CCCCCCCC(=O)Nc1ccc(Cl)c([N+](=O)[O-])c1	100 µg/mL (≈ 292 µM)	–
C=C(CCCCCC)C(=O)Nc1cc(Cl)ccc1O	1 µg/mL (≈ 3.55 µM)	–
CCCCCCCCCC(=O)Nc1ccc(Cl)c([N+](=O)[O-])c1	10 µg/mL (≈ 30.6 µM)	–
O=C(CCc1ccccc1)Nc1cc(Cl)ccc1O	100 µg/mL (≈ 363 µM)	–
COC(=O)CCCCCCCC(=O)Nc1ccc(Cl)c(Cl)c1	1 µg/mL (≈ 2.89 µM)	–
CCCCCCCCC(=O)Nc1ccc(Cl)c([N+](=O)[O-])c1	1 µg/mL (≈ 3.2 µM)	Activity (Bacillus cereus [7]): A few resistant colonies grew; Activity (Staphylococcus aureus [2]): Negative; Activity [5]: Concentration effective; Activity (Staphylococcus aureus [6]): Negative
CCCCc1ccc(S(=O)(=O)Nc2ccc(Cl)c([N+](=O)[O-])c2)cc1	1 µg/mL (≈ 2.71 µM)	Activity (Enterococcus faecalis): Concentration effective; Activity (Staphylococcus aureus [8]): Negative; Activity [5]: Concentration effective; Activity (Staphylococcus aureus [6]): Negative
O=C(O)CCC(=O)Nc1c(Cl)cccc1Cl	> 1000 µg/mL	–
CCCCCCCC(=O)Nc1cc(Cl)ccc1O	10 µg/mL (≈ 37.1 µM)	–
CCC(C)c1ccc(S(=O)(=O)Nc2ccc(Cl)c(Cl)c2)cc1 (stereo unspecified)	10 µg/mL (≈ 27.9 µM)	–
CCCc1ccc(S(=O)(=O)Nc2ccc(Cl)c([N+](=O)[O-])c2)cc1	10 µg/mL (≈ 28.2 µM)	–
Cc1ccc(C(=O)Nc2ccc(Cl)c(Cl)c2)cc1	1000 µg/mL (≈ 3570 µM)	–
O=S(=O)(Nc1ccc(Cl)c(Cl)c1)c1ccc(Cl)c(Cl)c1	1 µg/mL (≈ 2.69 µM)	Activity (Enterococcus faecalis): Concentration effective; Activity (Bacillus cereus [1]): Concentration effective; Activity (Staphylococcus aureus [2]): Negative; Activity (Staphylococcus aureus [3]): Concentration effective; Activity [5]: Concentration effective; Activity (Staphylococcus aureus [6]): Negative
CCCCc1ccc(C(=O)Nc2cc(Cl)ccc2O)cc1	1000 µg/mL (≈ 3290 µM)	–

SMILES	MIC (Staphylococcus aureus [4])	further results
CCCCCCCCCCCC(=O)Nc1ccc(Cl)c(Cl)c1	100 µg/mL (≈ 290 µM)	–
O=C(O)CCCCCCC(=O)Nc1ccc(Cl)c([N+](=O)[O-])c1	100 µg/mL (≈ 304 µM)	–
CCCCCCCCCCCC(=O)Nc1ccc(Cl)c([N+](=O)[O-])c1	> 1000 µg/mL	–
C=C(CCCCCCC)C(=O)Nc1cc(Cl)ccc1O	1 µg/mL (≈ 3.38 µM)	–
O=C(Cc1ccccc1)Nc1cc(Cl)ccc1O	100 µg/mL (≈ 382 µM)	–
CCCCCCCCCC(=O)Nc1cc(Cl)ccc1O	1 µg/mL (≈ 3.36 µM)	–
CCCCCC(=O)Nc1ccc(Cl)c(Cl)c1	10 µg/mL (≈ 38.4 µM)	–
O=C(O)CCCCC(=O)Nc1ccc(Cl)c([N+](=O)[O-])c1	100 µg/mL (≈ 333 µM)	–
C=C(CCCCCCC)C(=O)Nc1ccc(Cl)c(Cl)c1	1 µg/mL (≈ 3.18 µM)	–
CC(CC(=O)Nc1ccc(Cl)c(Cl)c1)c1ccccc1 (stereo unspecified)	10 µg/mL (≈ 32.4 µM)	–
COC(=O)CCCCCCCCC(=O)Nc1ccc(Cl)c([N+](=O)[O-])c1	> 1000 µg/mL	–
O=C(Cc1ccccc1)Nc1ccc(Cl)c(Cl)c1	> 1000 µg/mL	–
C=C(CCCCC)C(=O)Nc1ccc(Cl)c([N+](=O)[O-])c1	10 µg/mL (≈ 33.7 µM)	–
CCCc1ccc(S(=O)(=O)Nc2cc([N+](=O)[O-])ccc2O)cc1	1 µg/mL (≈ 2.97 µM)	–
COC(=O)CCCCCCCC(=O)Nc1ccc(Cl)c([N+](=O)[O-])c1	1000 µg/mL (≈ 2800 µM)	–
O=C(O)CCCCCCCCC(=O)Nc1ccc(Cl)c([N+](=O)[O-])c1	> 1000 µg/mL	–
C=C(CCCC)C(=O)Nc1ccc(Cl)c(Cl)c1	10 µg/mL (≈ 36.7 µM)	–
CCCCCCC(=O)Nc1ccc(Cl)c(Cl)c1	10 µg/mL (≈ 36.5 µM)	–
C=C(CCCCC)C(=O)Nc1cc(Cl)cc(Cl)c1	1 µg/mL (≈ 3.49 µM)	Activity (Bacillus cereus [7]): A few resistant colonies grew; Activity (Staphylococcus aureus [2]): Negative; Activity (Staphylococcus aureus [3]): Concentration effective; Activity [5]: Concentration effective; Activity (Staphylococcus aureus [6]): Negative
CCCCCCCCC(=O)Nc1cc(Cl)cc(Cl)c1	1 µg/mL (≈ 3.31 µM)	–
O=S(=O)(Nc1cc(Cl)ccc1O)c1ccc(Cl)c(Cl)c1	10 µg/mL (≈ 28.4 µM)	–

SMILES	MIC (Staphylococcus aureus [4])	further results
CCCc1ccc(S(=O)(=O)Nc2cc(Cl)ccc2O)cc1	1 µg/mL (≈ 3.07 µM)	Activity (Enterococcus faecalis): Concentration effective; Activity (Bacillus cereus [1]): Concentration effective; Activity (Staphylococcus aureus [2]): Negative; Activity (Staphylococcus aureus [3]): Concentration effective; Activity [5]: Concentration effective; Activity (Staphylococcus aureus [6]): Negative
Cc1ccc(S(=O)(=O)Nc2ccc(Cl)c(Cl)c2)cc1	10 µg/mL (≈ 31.6 µM)	–
CCCCc1ccc(C(=O)Nc2cc([N+](=O)[O-])ccc2O)cc1	1 µg/mL (≈ 3.18 µM)	–
C=C(CCCC)C(=O)Nc1cc(Cl)ccc1O	100 µg/mL (≈ 394 µM)	–
C=C(CCCCCC)C(=O)Nc1ccc(Cl)c([N+](=O)[O-])c1	1 µg/mL (≈ 3.22 µM)	–
CCCCCCCCC(=O)Nc1cc([N+](=O)[O-])ccc1O	10 µg/mL (≈ 34 µM)	–
O=C(CCc1ccccc1)Nc1ccc(Cl)c(Cl)c1	1 µg/mL (≈ 3.4 µM)	–
CCCCCCCCCCCC(=O)Nc1cc([N+](=O)[O-])ccc1O	1000 µg/mL (≈ 2970 µM)	–
CCCCCCC(=O)Nc1ccc(Cl)c([N+](=O)[O-])c1	10 µg/mL (≈ 35.1 µM)	–
CCCCCCCC(=O)Nc1ccc(Cl)c([N+](=O)[O-])c1	1 µg/mL (≈ 3.35 µM)	Activity (Bacillus cereus [1]): Concentration effective; Activity (Staphylococcus aureus [8]): Negative; Activity [5]: Concentration effective; Activity (Staphylococcus aureus [6]): Negative
C=C(CCCCC)C(=O)Nc1cc([N+](=O)[O-])ccc1O	10 µg/mL (≈ 35.9 µM)	–
CCc1ccc(C(=O)Nc2ccc(Cl)c(Cl)c2)cc1	> 1000 µg/mL	–
CCCCCCCCC(=O)Nc1ccc(Cl)c(Cl)c1	1 µg/mL (≈ 3.31 µM)	–
CCCCCCCC(=O)Nc1cc([N+](=O)[O-])ccc1O	1 µg/mL (≈ 3.57 µM)	Activity (Enterococcus faecalis): Concentration effective; Activity (Bacillus cereus [1]): Concentration effective; Activity (Staphylococcus aureus [2]; Bacteria): Negative; Activity (Staphylococcus aureus [3]): Concentration effective; Activity [5]: Concentration effective; Activity (Staphylococcus aureus [6]): Negative
C=C(CCCCCCCC)C(=O)Nc1cc(Cl)ccc1O	1 µg/mL (≈ 3.23 µM)	–
O=[N+]([O-])c1cc(NS(=O)(=O)c2ccc(Cl)c(Cl)c2)ccc1Cl	1 µg/mL (≈ 2.62 µM)	Activity (Enterococcus faecalis): Concentration effective; Activity (Staphylococcus aureus [2]): Negative; Activity [5]: Concentration effective; Activity (Staphylococcus aureus [6]): Negative
O=[N+]([O-])c1ccc(O)c(NS(=O)(=O)c2ccc(Cl)c(Cl)c2)c1	10 µg/mL (≈ 27.5 µM)	–
CCCCCCC(=O)Nc1cc([N+](=O)[O-])ccc1O	10 µg/mL (≈ 37.6 µM)	–
CCCCCCCCCC(=O)Nc1ccc(Cl)c(Cl)c1	10 µg/mL (≈ 31.6 µM)	–
O=S(=O)(Nc1ccc(Cl)c(Cl)c1)c1cc(Cl)ccc1Cl	1000 µg/mL (≈ 2690 µM)	–
O=C(O)CCCCCCCCC(=O)Nc1ccc(Cl)c(Cl)c1	> 1000 µg/mL	–
